Data published in ChEMBL document CHEMBL4257586, “Polyheteroaryl Oxazole/Pyridine-Based Compounds Selected in Vitro as G-Quadruplex Ligands Inhibit Rock Kinase and Exhibit Antiproliferative Activity” (J Med Chem, 2018).
The source made the active and inactive calls. No cut-off for these calls is given here.

Assays:
[1] = Drug uptake in human HeLa cell nucleus at 3.3 uM after 17 hrs imaged with 488 nm excitation by intrinsic fluorescence based assay; assay type: ADME, subcellular
Procedure, shortened: (§1)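 HeLa cells treated 17 h at 2 μM, or 3.3 μM for one analogue. Imaged by confocal microscopy with no added fluorophore, using 488 nm excitation, plus 405 nm excitation for the 3.3 μM treatment. Intrinsic compound fluorescence was compared with cell background near 510 nm.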

[2] = Drug uptake in human HeLa cell nucleus at 3.3 uM after 17 hrs imaged with 405 nm excitation by intrinsic fluorescence based assay; assay type: ADME, subcellular; procedure, shortened: as §1
[3] = Drug uptake in human HeLa cell cytoplasm at 3.3 uM after 17 hrs imaged with 405 nm excitation by intrinsic fluorescence based assay; assay type: ADME, subcellular; procedure, shortened: as §1
HeLa [4] = assay: Induction of cell cycle arrest in human HeLa cells at 2 uM after 48 hrs by propidium iodide-staining based flow cytometry; assay type: functional
Procedure, shortened: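 HeLa cells serum-starved 96 h for synchronization, then released and treated 48 h. Fixed in ice-cold 70% ethanol 1 h, stained with propidium iodide 50 μg/mL plus RNase A 0.2 mg/mL for 15 min at 37 °C, and analyzed by FACS.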

A-375 [5] = assay: Induction of double stranded DNA breaks in human A375 cells assessed as gamma-H2Ax phosphorylation at 2 uM after 24 to 48 hrs by Hoechst 33342 staining-based laser confocal microscopy; assay type: functional, cell-based
A549 [6] = assay: Cytotoxicity against human A549 cells assessed as presence of large vesicles at 2 uM after 24 to 48 hrs by Hoechst 33342 staining-based laser confocal microscopy; assay type: functional, cell-based
[7] = target: T1, Rho-associated protein kinase 2 (Homo sapiens, UniProt O75116); assay: Inhibition of ROCK2 in human HeLa cells assessed as reduction in MYPT1 phosphorylation at Thr853 at 5 uM after 3 hrs by immunofluorescence assay; assay type: cell-based
Procedure, shortened: (§2)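 HeLa cells treated 3 h at 2 or 5 μM, with Y-27632 and untreated controls, then formaldehyde-fixed. Phospho-MYPT1 Thr853 or phospho-cofilin Ser3 immunostained with DNA. Confocal 0.5 μm slices plus z-projection, with acquisition settings fixed from the control.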

[8] = target: T1, Rho-associated protein kinase 2; assay: Inhibition of ROCK2 in human HeLa cells assessed as reduction in cofilin phosphorylation at Ser3 at 5 uM after 3 hrs by immunofluorescence assay; assay type: cell-based; procedure, shortened: as §2
[9] = target: T1, Rho-associated protein kinase 2; assay: Inhibition of ROCK2 in human HeLa cells assessed as reduction in cofilin phosphorylation at Ser3 at 5 uM after 3 hrs by Western blot analysis; assay type: cell-based
Procedure, shortened: (§3)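 HeLa cells treated 3 h at 2 or 5 μM, then lysed in RIPA buffer with protease and phosphatase inhibitors. Western blot probed with anti-phospho-cofilin Ser3 and anti-actin (1/1000) on the same split membrane; luminescence detection.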

[10] = Drug uptake in human HeLa cell cytoplasm at 3.3 uM after 17 hrs imaged with 488 nm excitation by intrinsic fluorescence based assay; assay type: ADME, subcellular; procedure, shortened: as §1
HeLa [11] = assay: Cytotoxicity against human HeLa cell spheroids assessed as spheroid growth inhibition at 4 uM administered at day 3 post expansion and measured after […] by 3D-celltiter Glo assay relative to control; assay type: functional
Procedure, shortened: (§4)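 HeLa cells plated at 800/well in ultralow-adherence plates; one spheroid formed within 24 h at 37 °C, 5% CO2, grown in complete medium. Drug added at day 3, at four concentrations per compound. Largest section area measured daily by confocal imaging, five spheroids per condition. ATP-based CellTiter-Glo 3D luminescence read at day 6 after dosing.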

HeLa [12] = assay: Cytotoxicity against human HeLa cell spheroids assessed as effect on ATP content at 1 to 4 uM administered at day 3 post expansion and measured on day 6 by bioluminescence based assay; assay type: functional; procedure, shortened: as §4
A-431 = assay: Antiproliferative activity against human A431 cells after 72 hrs by MTS assay; assay type: functional, cell-based; conditions: A-431, 72 h
Procedure, shortened: (§5)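 Cells seeded at day 0 in 96-well plates, serial compound dilutions added at day 1; viable cells read 72 h after drug addition by MTS tetrazolium assay, in triplicate. IC50 taken as concentration halving cell growth. One first trial, then two additional experiments on selected compounds.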

HeLa [13] = assay: Antiproliferative activity against human HeLa cells after 72 hrs by MTS assay; assay type: functional, cell-based; procedure, shortened: as §5
A549 [14] = assay: Antiproliferative activity against human A549 cells after 72 hrs by MTS assay; assay type: functional, cell-based; conditions: A549, 72 h; procedure, shortened: as §5
U-87 MG = assay: Antiproliferative activity against human U87 cells after 72 hrs by MTS assay; assay type: functional, cell-based, U-87MG ATCC; procedure, shortened: as §5
A-375 [15] = assay: Antiproliferative activity against human A375 cells after 72 hrs by MTS assay; assay type: functional, cell-based; conditions: A-375, 72 h; procedure, shortened: as §5
NCI-H358 = assay: Antiproliferative activity against human NCI-H358 cells after 72 hrs by MTS assay; assay type: functional, cell-based; conditions: NCI-H358, 72 h; procedure, shortened: as §5
M21 [16] = assay: Antiproliferative activity against human M21 cells after 72 hrs by MTS assay; assay type: functional, cell-based; conditions: M21, 72 h; procedure, shortened: as §5
M21 [17] = assay: Antiproliferative activity against alpha5-integrin lacking human M21 cells after 72 hrs by MTS assay; assay type: functional, cell-based; conditions: M21, 72 h; procedure, shortened: as §5
A-375 [18] = assay: Induction of double stranded DNA breaks in human A375 cells assessed as gamma-H2Ax phosphorylation at 1 uM after 24 to 48 hrs by Hoechst 33342 staining-based laser confocal microscopy; assay type: functional, cell-based
[19] = target: T1, Rho-associated protein kinase 2; assay: Inhibition of ROCK2 (unknown origin) at 1 uM by ATP competition assay relative to control
Procedure, shortened: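 Single-point screen at 1 μM across a 50-kinase panel: recombinant enzymes, 33P-ATP radioactive filter-binding assay, duplicates, activity expressed relative to no-compound control.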

[20] = target: T1, Rho-associated protein kinase 2; assay: Inhibition of ROCK2 in human HeLa cells assessed as reduction in cofilin phosphorylation at Ser3 at 2 uM after 3 hrs by immunofluorescence assay; assay type: cell-based; procedure, shortened: as §2
[21] = target: T1, Rho-associated protein kinase 2; assay: Inhibition of ROCK2 in human HeLa cells assessed as reduction in cofilin phosphorylation at Ser3 at 2 uM after 3 hrs by Western blot analysis; assay type: cell-based; procedure, shortened: as §3
[22] = Drug uptake in human HeLa cell nucleus at 2 uM after 17 hrs imaged with 488 nm excitation by intrinsic fluorescence based assay; assay type: ADME, subcellular; procedure, shortened: as §1
HeLa [23] = assay: Cytotoxicity against human HeLa cell spheroids assessed as cell growth inhibition at 300 nM administered at day 3 post expansion and measured […] by 3D-celltiter Glo assay; assay type: functional, cell-based; procedure, shortened: as §4
HeLa [24] = assay: Cytotoxicity against human HeLa cell spheroids assessed as effect on ATP content at 0.3 to 2 uM […] by bioluminescence based assay; assay type: functional
HEK293 = assay: Antiproliferative activity against HEK293 cells after 72 hrs by MTS assay; assay type: cell-based; conditions: Homo sapiens, HEK293, 72 h; procedure, shortened: as §5
HeLa [25] = assay: Cytotoxicity against human HeLa cell spheroids assessed as cell growth inhibition at 570 nM administered at day 3 post expansion and […] by 3D-celltiter Glo assay; assay type: functional, cell-based; procedure, shortened: as §4
HeLa [26] = assay: Cytotoxicity against human HeLa cell spheroids assessed as effect on ATP content at 0.57 to 2 uM administered at day 3 post expansion and measured on day 6 by bioluminescence based assay; assay type: functional; procedure, shortened: as §4

T1 sequence (O75116 whole entry, looked up): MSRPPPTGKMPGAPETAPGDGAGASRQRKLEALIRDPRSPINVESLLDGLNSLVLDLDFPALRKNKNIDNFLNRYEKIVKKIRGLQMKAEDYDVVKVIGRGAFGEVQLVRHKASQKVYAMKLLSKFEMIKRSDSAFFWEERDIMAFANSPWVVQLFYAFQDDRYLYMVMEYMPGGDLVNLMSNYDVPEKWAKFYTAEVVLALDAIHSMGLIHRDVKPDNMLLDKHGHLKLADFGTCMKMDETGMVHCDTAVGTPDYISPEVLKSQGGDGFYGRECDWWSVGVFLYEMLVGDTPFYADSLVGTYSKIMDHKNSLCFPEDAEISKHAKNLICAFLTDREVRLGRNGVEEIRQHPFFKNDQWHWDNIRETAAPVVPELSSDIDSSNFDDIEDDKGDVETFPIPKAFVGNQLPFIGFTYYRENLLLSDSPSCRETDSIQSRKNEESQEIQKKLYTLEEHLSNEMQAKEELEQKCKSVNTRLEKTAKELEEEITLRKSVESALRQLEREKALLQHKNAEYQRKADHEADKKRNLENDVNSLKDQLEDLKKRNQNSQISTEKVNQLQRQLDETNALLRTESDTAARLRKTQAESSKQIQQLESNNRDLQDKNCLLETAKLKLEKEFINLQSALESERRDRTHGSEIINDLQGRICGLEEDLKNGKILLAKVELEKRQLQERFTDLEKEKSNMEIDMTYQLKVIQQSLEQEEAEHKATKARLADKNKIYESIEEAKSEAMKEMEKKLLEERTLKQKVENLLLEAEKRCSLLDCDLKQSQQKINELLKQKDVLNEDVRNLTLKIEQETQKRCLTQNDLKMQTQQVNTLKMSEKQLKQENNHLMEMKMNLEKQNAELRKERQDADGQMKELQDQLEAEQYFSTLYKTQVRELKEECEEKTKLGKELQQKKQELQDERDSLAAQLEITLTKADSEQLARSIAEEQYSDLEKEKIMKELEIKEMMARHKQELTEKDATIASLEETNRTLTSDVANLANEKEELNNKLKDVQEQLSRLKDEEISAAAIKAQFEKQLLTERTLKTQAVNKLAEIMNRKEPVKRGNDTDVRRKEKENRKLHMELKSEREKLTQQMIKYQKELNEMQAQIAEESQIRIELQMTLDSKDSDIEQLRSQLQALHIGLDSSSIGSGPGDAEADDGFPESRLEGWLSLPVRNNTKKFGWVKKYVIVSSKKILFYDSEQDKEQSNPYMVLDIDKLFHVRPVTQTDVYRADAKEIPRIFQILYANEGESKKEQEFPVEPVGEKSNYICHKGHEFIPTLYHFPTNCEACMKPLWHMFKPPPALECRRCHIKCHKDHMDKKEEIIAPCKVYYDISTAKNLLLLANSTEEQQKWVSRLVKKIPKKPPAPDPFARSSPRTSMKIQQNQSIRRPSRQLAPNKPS

SMILES | IC50 (A-431) | IC50 (HeLa [13]) | IC50 (A549 [14]) | IC50 (U-87 MG) | IC50 (A-375 [15]) | IC50 (NCI-H358) | IC50 (M21 [16]) | IC50 (M21 [17]) | Activity (A-375 [18]) | inhibition [20] | inhibition [21] | Drug uptake [22] | also measured
CN(C)CCOc1cc(-c2ncc(-c3cccc(-c4cnco4)n3)o2)nc(-c2ncc(-c3cccc(-c4cnco4)n3)o2)c1 |  |  |  |  |  |  |  |  |  |  |  |  | Drug uptake [1]: Active; Drug uptake [2]: Active; Drug uptake [3]: Active; Activity (HeLa [4]): inactive; Activity (A-375 [5]): inactive; Activity (A549 [6]): Active; inhibition [7]: Active; inhibition [8]: Active; inhibition [9]: Active; Drug uptake [10]: Active; growth inhibition (GI) (HeLa [11]): 25%; Activity (HeLa [12]): Active
c1cc(-c2cnco2)nc(-c2cnc(-c3cccc(-c4cccc(-c5ncc(-c6cccc(-c7cnco7)n6)o5)n4)n3)o2)c1 | 541 nM | 134 nM | 3950 nM | 246 nM | 592 nM | 3750 nM | 1580 nM | 3570 nM | inactive | Active | Active | Active | inhibition [19]: 70%; growth inhibition (GI) (HeLa [23]): Active; Activity (HeLa [24]): Active
c1cc(-c2cnco2)nc(-c2cnc(-c3cccc(-c4ncc(-c5cccc(-c6cnco6)n5)o4)n3)o2)c1 | 645 nM | 257 nM | 2710 nM | 440 nM | 440 nM | 7700 nM | 1560 nM | 7240 nM | inactive | Active | Active | Active | IC50 (HEK293): 457 nM; growth inhibition (GI) (HeLa [25]): Active; Activity (HeLa [26]): Active
